Reference: ChEMBL document CHEMBL1145518, “Potent immune-modulating and anticancer effects of NKT cell stimulatory glycolipids” (2007)
The source made the active and inactive calls. The calls are words filed in the database; no cut-off is given here.

How the values were obtained:
[1] = test system: Mus musculus; test: Induction of IL12p70 secretion in BALB/c mouse serum at 2 ug, iv after 18 hrs relative to control; format: functional
Summary of the method: (§1)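 BALB/c mice received an i.v. injection of 100 μl of glycolipid diluted to 20 μg/ml in saline from DMSO stock, with 1% DMSO as vehicle. Serum cytokines/chemokines were measured at 2 and 18 h after injection.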

[2] = test system: Mus musculus; test: Induction of RANTES secretion in BALB/c mouse serum at 2 ug, iv after 2 hrs relative to control; format: functional; summary of the method: as §1
[3] = test system: Mus musculus; test: Induction of IL4 secretion in BALB/c mouse serum at 2 ug, iv after 2 hrs relative to control; format: functional; summary of the method: as §1
[4] = test system: Mus musculus; test: Induction of TNFalpha secretion in BALB/c mouse serum at 2 ug, iv after 18 hrs relative to control; format: functional; summary of the method: as §1
[5] = Induction of TNFalpha secretion in human CD161+ CD3+ NKT cells at 10 ug/ml after 18 hrs relative to basal level; format: functional
Summary of the method: (§2)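 Human Vα24i NKT cell lines were expanded for 10 days on irradiated (3,000 rad) autologous immature DCs with 10 units/ml IL-2. The cells (1 × 10^5) were cocultured with 5 × 10^4 irradiated immature CD14+ DCs plus glycolipid at 10 μg/ml. Supernatants were collected at 18 h and read on a 22-plex Luminex bead panel. Triplicates, mean ± SD.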

[6] = test system: Mus musculus; test: Induction of MIPbeta secretion in BALB/c mouse serum at 2 ug, iv after 2 hrs relative to control; format: functional; summary of the method: as §1
[7] = Induction of IL15 secretion in human CD161+ CD3+ NKT cells at 10 ug/ml after 18 hrs relative to basal level; format: functional; summary of the method: as §2
[8] = test system: Mus musculus; test: Induction of IL1-beta secretion in BALB/c mouse serum at 2 ug, iv after 18 hrs relative to control; format: functional; summary of the method: as §1
[9] = Induction of IL4 secretion in human CD161+ CD3+ NKT cells at 10 ug/ml after 18 hrs relative to basal level; format: functional; summary of the method: as §2
[10] = Induction of IL12p70 secretion in human CD161+ CD3+ NKT cells at 10 ug/ml after 18 hrs relative to basal level; format: functional; summary of the method: as §2
[11] = test system: Mus musculus; test: Induction of IL3 secretion in BALB/c mouse serum at 2 ug, iv after 2 hrs relative to control; format: functional; summary of the method: as §1
[12] = Induction of IL8 secretion in human CD161+ CD3+ NKT cells at 10 ug/ml after 18 hrs relative to basal level; format: functional; summary of the method: as §2
[13] = test system: Mus musculus; test: Induction of IL2 secretion in BALB/c mouse serum at 2 ug, iv after 2 hrs relative to control; format: functional; summary of the method: as §1
[14] = test system: Mus musculus; test: Induction of KC secretion in BALB/c mouse serum at 2 ug, iv after 2 hrs relative to control; format: functional; summary of the method: as §1
[15] = Induction of RANTES secretion in human CD161+ CD3+ NKT cells at 10 ug/ml after 18 hrs relative to basal level; format: functional; summary of the method: as §2
[16] = Induction of IL10 secretion in human CD161+ CD3+ NKT cells at 10 ug/ml after 18 hrs relative to basal level; format: functional; summary of the method: as §2
[17] = test system: NKT; test: Stimulation of cell expansion of human invariant CD161+/ Valpha24+/ CD56+/ CD3+ NKT cells by flow cytometry method; format: functional, cell-based
Summary of the method: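 CD56+ NK/NKT mixtures (2 × 10^6) were isolated from human leukopaks with anti-CD56 microbeads. They were cocultured with 4 × 10^5 autologous immature CD14+ DCs pulsed with glycolipid at 3 μg/ml, or with 0.3% DMSO, on day 2 for 18 h. Suspension cells were then transferred and kept in 100 units/ml IL-2 with fresh medium every 3 days. On day 9, CD161+/Vα24TCR+ cells were gated by flow cytometry and total Vα24i NKT cells counted. Triplicates, mean ± SD.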

[18] = Induction of IL13 secretion in human CD161+ CD3+ NKT cells at 10 ug/ml after 18 hrs relative to basal level; format: functional; summary of the method: as §2
[19] = Induction of IL6 secretion in human CD161+ CD3+ NKT cells at 10 ug/ml after 18 hrs relative to basal level; format: functional; summary of the method: as §2
[20] = test system: Mus musculus; test: Induction of IL6 secretion in BALB/c mouse serum at 2 ug, iv after 2 hrs relative to control; format: functional; summary of the method: as §1
[21] = test system: Mus musculus; test: Activation of natural killer cells in BALB/c mouse at 2 ug, iv after 72 hrs by flow cytometry; format: functional, organism-based
Summary of the method: (§3)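 BALB/c mice (n = 4/group) were given 100 μl of glycolipid at 20 μg/ml in saline i.v., or 100 μl of 1% DMSO. Spleens were harvested after 72 h and splenocyte subsets counted by flow cytometry: mature DCs as CD11c+/CD80+/CD86+, activated NK as U5A2-13Ag+/CD3−/CD69+, activated NKT as U5A2-13Ag+/CD3+/CD69+. Assays were run in duplicate, mean ± SD.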

[22] = test system: Mus musculus; test: Induction of MCP1 secretion in BALB/c mouse serum at 2 ug, iv after 2 hrs relative to control; format: functional; summary of the method: as §1
[23] = test system: Mus musculus; test: Induction of IL10 secretion in BALB/c mouse serum at 2 ug, iv after 18 hrs relative to control; format: functional; summary of the method: as §1
[24] = Induction of GM-CSF secretion in human CD161+ CD3+ NKT cells at 10 ug/ml after 18 hrs relative to basal level; format: functional; summary of the method: as §2
[25] = Induction of MIPalpha secretion in human CD161+ CD3+ NKT cells at 10 ug/ml after 18 hrs relative to basal level; format: functional; summary of the method: as §2
[26] = Induction of IL12p40 secretion in human CD161+ CD3+ NKT cells at 10 ug/ml after 18 hrs relative to basal level; format: functional; summary of the method: as §2
[27] = test system: Mus musculus; test: Activation of B cells in BALB/c mouse at 2 ug, iv after 72 hrs by flow cytometry; format: functional, organism-based
[28] = Induction of IFN-gamma secretion in human CD161+ CD3+ NKT cells at 10 ug/ml after 18 hrs relative to basal level; format: functional; summary of the method: as §2
[29] = Induction of IL2 secretion in human CD161+ CD3+ NKT cells at 10 ug/ml after 18 hrs relative to basal level; format: functional; summary of the method: as §2
[30] = test system: Mus musculus; test: Induction of IL13 secretion in BALB/c mouse serum at 2 ug, iv after 2 hrs relative to control; format: functional; summary of the method: as §1
[31] = Induction of IL3 secretion in human CD161+ CD3+ NKT cells at 10 ug/ml after 18 hrs relative to basal level; format: functional; summary of the method: as §2
[32] = Induction of MCP1 secretion in human CD161+ CD3+ NKT cells at 10 ug/ml after 18 hrs relative to basal level; format: functional; summary of the method: as §2
[33] = test system: Mus musculus; test: Induction of IL12p40 secretion in BALB/c mouse serum at 2 ug, iv after 18 hrs relative to control; format: functional; summary of the method: as §1
[34] = test system: Mus musculus; test: Induction of GM-CSF secretion in BALB/c mouse serum at 2 ug, iv after 2 hrs relative to control; format: functional; summary of the method: as §1
[35] = test system: Mus musculus; test: Activation of NKT cells in BALB/c mouse at 2 ug, iv after 72 hrs by flow cytometry; format: functional, organism-based; summary of the method: as §3
[36] = test system: Mus musculus; test: Induction of IFN-gamma secretion in BALB/c mouse serum at 2 ug, iv after 18 hrs relative to control; format: functional; summary of the method: as §1
[37] = test system: Mus musculus; test: Activation of dendritic cells in BALB/c mouse at 2 ug, iv after 72 hrs by flow cytometry; format: functional, organism-based; summary of the method: as §3
[38] = test system: TC1; test: Antitumor activity in TC1 cells xenografted C57BL/6 mouse assessed as suppression of tumor growth at 2 ug, iv; format: functional, cell-based
Summary of the method: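 C57BL/6 mice (n = 5/group) were inoculated i.v. with TC-1 lung cancer cells. They were then treated i.v. with 2 μg glycolipid per mouse, or 100 μl of 1% DMSO, twice weekly for 4 weeks. Kaplan–Meier survival and body weight were followed, with tumor-free mice as an additional control.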

[39] = test system: 4T1; test: Antitumor activity in mouse 4T1 cells xenografted BALB/c mouse assessed as suppression of tumor growth at 2 ug, iv; format: functional, cell-based
Summary of the method: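 BALB/c mice (n = 6) were inoculated s.c. with 4T1 breast cancer cells. From day 3 they were treated i.v. with glycolipid or vehicle twice weekly for 4 weeks. Tumor volume was recorded every 3 days for 1 month, and survival was monitored up to 54 days.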

[40] = test system: Mus musculus; test: Increase in CD8/CD4 T cell ratio in BALB/c mouse at 2 ug, iv after 72 hrs by flow cytometry; format: functional, organism-based

SMILES	Activity [5]	Activity [7]	Activity [9]	Activity [10]	Activity [12]	Activity [15]	Activity [16]	Activity [17]	Activity [18]	Activity [19]	Activity [21]	Activity [24]	Activity [25]	Activity [26]	Activity [28]	Activity [29]	Activity [31]	Activity [32]	Activity [35]	Activity [37]	also measured
CCCCCCCCCCCCCCCCCCCCCCCCCC(=O)N[C@@H](CO[C@H]1O[C@H](CO)[C@H](O)[C@H](OS(=O)(=O)[O-])[C@H]1O)[C@H](O)[C@H](O)CCCCCCCCCCCCCC.[Na+]	8.4	2.3	2.7	2.8	2.2	1.6	2.5	Active	1.6	2.7	Active	6.6	3.4	2	3.3	2.4	3.3	1.4	Active	Active	Activity [1]: 1.4; Activity [2]: 1.6; Activity [3]: 42.9; Activity [4]: 36.3; Activity [6]: 2.5; Activity [8]: 3.2; Activity [11]: 1.8; Activity [13]: 22; Activity [14]: 16.4; Activity [20]: 2.2; Activity [22]: 14.8; Activity [23]: 2.4; Activity [27]: Active; Activity [30]: 2.4; Activity [33]: 2.1; Activity [34]: 7.3; Activity [36]: 160.8
CCCCCCCCCCCCCCCCCCCCCCCCCC(=O)N[C@@H](CO[C@H]1O[C@H](CO)[C@H](O)[C@H](O)[C@H]1O)[C@H](O)[C@H](O)CCCCc1ccccc1	3.4	2.3	2.8	2.1	2.3	2	2	Active	1.8	1.9	Active	5.8	3.5	1.8	3.9	1.9	2.6	1.8	Active	Active	Activity [38]: Active; Activity [39]: Active
CCCCCCCCCCCCCC[C@@H](O)[C@@H](O)[C@H](CO[C@H]1O[C@H](CO)[C@H](O)[C@H](O)[C@H]1O)NC(=O)CCCCCCCCCCc1ccccc1	7.4	2.7	1.9	3	1.8	1.6	1.8	Active	1.6	2.1	Active	5.4	3.4	2.1	6.2	3.9	2.5	0.6	Active	Active	Activity [1]: 1.6; Activity [2]: 2.2; Activity [3]: 49.6; Activity [4]: 45.6; Activity [6]: 5.1; Activity [38]: Active; Activity [8]: 3.4; Activity [11]: 1.9; Activity [13]: 50.5; Activity [14]: 6.9; Activity [39]: Active; Activity [20]: 5.8; Activity [22]: 23.6; Activity [23]: 1.3; Activity [27]: Active; Activity [40]: Active; Activity [30]: 7.7; Activity [33]: 2.4; Activity [34]: 2.7; Activity [36]: 166.1
